Key:
CYP3A4 = conditions: ref Unpublished data in Eisai, cited from earlier work
[1] = test system: relapsed or refractory B‐cell lymphoma; assay: Phase I study: antitumor activity, Lugano Classification; assay type: in vivo, human
Method in brief: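 Oral dosing: 800 mg single dose in 4-day cycle 0, then 800 mg BID in 28-day cycles. Response assessed by CT per Lugano Classification. Bone marrow aspiration or biopsy if screening was positive or unconfirmed, to confirm CR, or when clinically indicated. Best overall response summarized overall and by DLBCL or FL in patients receiving ≥1 dose. ORR given with two-sided Clopper-Pearson exact 95% CIs.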

[2] = test system: refractory B‐NHL and advanced solid tumors; conditions: study outside of Japan; cited from earlier work
[3] = cited from earlier work
[4] = Phase I study: plasma and urine pharmacokinetics; assay type: in vivo, human; conditions: for R ss: AUC(0-12h) on cycle 1 day 15/AUC(0-inf) on cycle 0 day 1; for t max: median (minimum, maximum)
[5] = test system: Japanese patients with relapsed or refractory B‐NHL; assay: Phase I study: safety, adverse events and DLT; assay type: in vivo, human; conditions: 800 mg BID; n = 7
Method in brief: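 Patients received 800 mg orally once in a 4-day cycle 0, then 800 mg BID in 28-day cycles; reduction to 600 then 400 mg BID permitted. AEs graded by CTCAE v4.03, with hematology, chemistry, urinalysis, vital signs, 12-lead ECG and LVEF by echo/MUGA. DLT assessed over cycles 0–1 in patients completing both with ≥75% cycle-1 compliance, or having DLT. Safety set: ≥1 dose.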

[6] = seven treated patients, investigator assessment

CCN(c1cc(-c2ccc(CN3CCOCC3)cc2)cc(C(=O)NCc2c(C)cc(C)[nH]c2=O)c1C)C1CCOCC1 [Tazemetostat]
effect on the activity of CYP3A4 (CYP3A4; in vitro): induce and inhibit | metabolizing enzyme (CYP3A4): mainly metabolized by CYP3A4 | responses in patients with DLBCL ([1]; DLBCL): one of three | Best overall response: Complete response (CR) ([1]; DLBCL (n = 3), 800 mg BID): 1 (33.3) n (%) | Best overall response: Not evaluable ([1]; DLBCL (n = 3), 800 mg BID): 0 (0.0) n (%) | Best overall response: Partial response (PR) ([1]; DLBCL (n = 3), 800 mg BID): 0 (0.0) n (%) | Best overall response: Progressive disease ([1]; DLBCL (n = 3), 800 mg BID): 2 (66.7) n (%) | Best overall response: Stable disease ([1]; DLBCL (n = 3), 800 mg BID): 0 (0.0) n (%) | Objective response rate (CR + PR) ([1]; DLBCL (n = 3), 800 mg BID): 1 (33.3) n (%) | responses in patients with FL ([1]; FL): three of four | Best overall response: Complete response (CR) ([1]; FL (n = 4), 800 mg BID): 0 (0.0) n (%) | Best overall response: Not evaluable ([1]; FL (n = 4), 800 mg BID): 0 (0.0) n (%) | Best overall response: Partial response (PR) ([1]; FL (n = 4), 800 mg BID): 3 (75.0) n (%) | Best overall response: Progressive disease ([1]; FL (n = 4), 800 mg BID): 0 (0.0) n (%) | Best overall response: Stable disease ([1]; FL (n = 4), 800 mg BID): 1 (25.0) n (%) | Objective response rate (CR + PR) ([1]; FL (n = 4), 800 mg BID): 3 (75.0) n (%) | Best overall response: Complete response (CR) ([1]; Total (n = 7), 800 mg BID): 1 (14.3) n (%) | Best overall response: Not evaluable ([1]; Total (n = 7), 800 mg BID): 0 (0.0) n (%) | Best overall response: Partial response (PR) ([1]; Total (n = 7), 800 mg BID): 3 (42.9) n (%) | Best overall response: Progressive disease ([1]; Total (n = 7), 800 mg BID): 2 (28.6) n (%) | Best overall response: Stable disease ([1]; Total (n = 7), 800 mg BID): 1 (14.3) n (%) | Objective response rate (CR + PR) ([1]; Total (n = 7), 800 mg BID): 4 (57.1) n (%) | ORR ([1]; all patients (4/7), 800 mg BID): 57.1% | patients who experienced a reduction of tumor burden ([1]; n = 7): 85.7% | maximum change in the sum of the product of the diameters from baseline in the target lesion ([1]; one patient with FL with gain‐of‐function mutation in EZH2, partial response): −82.3% | CR as BOR [1, 6]: 14.3% | PR as BOR [1, 6]: 42.9% | progressive disease as BOR [1, 6]: 28.6% | stable disease as BOR [1, 6]: 14.3% | recommended dose [2]: 800 mg BID | treatment‐related deaths ([3]; 99 patients): no treatment‐related deaths | treatment‐related grade 3 or higher AE anemia ([3]; all 99 patients): 2% | treatment‐related grade 3 or higher AE neutropenia ([3]; all 99 patients): 3% | treatment‐related grade 3 or higher AE thrombocytopenia ([3]; all 99 patients): 3% | Treatment‐related SAEs ([3]; four of 99 patients): 4% | absorption after oral administration ([4]; 800 mg oral): rapidly absorbed | R ss ([4]; mean (SD)): 0.849 (0.277) | R ss ([4]; mean (SD), listed as tazemetostat): 0.849 | mean urinary excretion of tazemetostat ([4]; both after C0D1 and C1D15 dosing): less than 3% | Vd/F ([4]; human, plasma, oral, 800 mg): 1910 L | AUC ([4]; human, plasma, oral, 800 mg BID, AUC(0‐ t ), plasma, after multiple doses, Cycle 1 day 15, last sampling time point 12 h, mean (SD), N = 7): 4490 ng·h/mL | t max ([4]; human, plasma, oral, 800 mg BID, t max, plasma, after multiple doses, Cycle 1 day 15, N = 7): ~1 h | AUC ([4]; human, plasma, oral, 800 mg, AUC(0‐12 h), plasma, after single dose, Cycle 0 day 1, mean (SD), N = 7): 4700 ng·h/mL | AUC ([4]; human, plasma, oral, 800 mg, AUC(0‐ t ), plasma, after single dose, Cycle 0 day 1, last sampling time point 72 h, mean (SD), N = 7): 5990 ng·h/mL | AUC ([4]; human, plasma, oral, 800 mg, AUC(0‐inf), plasma, after single dose, Cycle 0 day 1, mean (SD), N = 7): 6030 ng·h/mL | t max ([4]; human, plasma, oral, 800 mg, t max, plasma, after single dose, Cycle 0 day 1, N = 7): ~2 h | Cmax ([4]; human, plasma, po, 800 mg): 1150 ng/mL | C ss,min ([4]; plasma, after multiple doses 800 mg BID, Cycle 1 day 15, mean (SD), N = 7): 95.1 (37.7) ng/mL | t max ([4]; plasma, after multiple doses, Cycle 1 day 15, N = 7): 1.05 (0.88, 2.03) h | t max ([4]; plasma, after single dose, Cycle 0 day 1, N = 7): 1.97 (0.95, 4.08) h | Anemia, all TEAEs, Grade ≥3 [5]: 1 (14.3) patients (%) | Anemia, all TEAEs, all grades [5]: 2 (28.6) patients (%) | Anemia, treatment‐related TEAEs, Grade ≥3 [5]: 1 (14.3) patients (%) | Anemia, treatment‐related TEAEs, all grades [5]: 2 (28.6) patients (%) | Blood creatinine increased, all TEAEs, Grade ≥3 [5]: 0 (0.0) patients (%) | Blood creatinine increased, all TEAEs, all grades [5]: 2 (28.6) patients (%) | Blood creatinine increased, treatment‐related TEAEs, Grade ≥3 [5]: 0 (0.0) patients (%) | Blood creatinine increased, treatment‐related TEAEs, all grades [5]: 1 (14.3) patients (%) | Constipation, all TEAEs, Grade ≥3 [5]: 0 (0.0) patients (%) | Constipation, all TEAEs, all grades [5]: 3 (42.9) patients (%) | Constipation, treatment‐related TEAEs, Grade ≥3 [5]: 0 (0.0) patients (%) | Constipation, treatment‐related TEAEs, all grades [5]: 1 (14.3) patients (%) | Dry eye, all TEAEs, Grade ≥3 [5]: 0 (0.0) patients (%) | Dry eye, all TEAEs, all grades [5]: 2 (28.6) patients (%) | Dry eye, treatment‐related TEAEs, Grade ≥3 [5]: 0 (0.0) patients (%) | Dry eye, treatment‐related TEAEs, all grades [5]: 0 (0.0) patients (%) | Dry skin, all TEAEs, Grade ≥3 [5]: 0 (0.0) patients (%) | Dry skin, all TEAEs, all grades [5]: 2 (28.6) patients (%) | Dry skin, treatment‐related TEAEs, Grade ≥3 [5]: 0 (0.0) patients (%) | Dry skin, treatment‐related TEAEs, all grades [5]: 2 (28.6) patients (%) | Dysgeusia, all TEAEs, Grade ≥3 [5]: 0 (0.0) patients (%) | Dysgeusia, all TEAEs, all grades [5]: 3 (42.9) patients (%)

— PMC7935786 (Cancer Science, 2021)
